Test [1] addresses T1, human 5-LOX (Homo sapiens, UniProt P09917).
T1 sequence (P09917 1-674): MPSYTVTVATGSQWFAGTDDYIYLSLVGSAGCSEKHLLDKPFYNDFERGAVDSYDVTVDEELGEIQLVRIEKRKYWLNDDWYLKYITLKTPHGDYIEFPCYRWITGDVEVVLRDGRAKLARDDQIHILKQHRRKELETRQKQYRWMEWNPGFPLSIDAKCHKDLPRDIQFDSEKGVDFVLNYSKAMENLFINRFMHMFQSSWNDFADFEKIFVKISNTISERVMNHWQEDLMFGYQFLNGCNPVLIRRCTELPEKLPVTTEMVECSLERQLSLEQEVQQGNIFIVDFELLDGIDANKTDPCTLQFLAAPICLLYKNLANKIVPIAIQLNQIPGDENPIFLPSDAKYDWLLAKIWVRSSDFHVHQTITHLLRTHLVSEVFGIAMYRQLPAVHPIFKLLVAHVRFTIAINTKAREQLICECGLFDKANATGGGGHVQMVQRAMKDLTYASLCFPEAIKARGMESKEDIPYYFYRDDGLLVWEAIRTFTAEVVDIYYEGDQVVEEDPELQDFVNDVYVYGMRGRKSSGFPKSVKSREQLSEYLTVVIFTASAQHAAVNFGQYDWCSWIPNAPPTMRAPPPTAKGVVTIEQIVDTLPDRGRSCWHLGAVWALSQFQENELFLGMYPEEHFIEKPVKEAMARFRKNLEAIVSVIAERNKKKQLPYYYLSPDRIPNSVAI
As to the kind of experiment: Human 5-LOX inhibition screening UV assay. The format is biochemical. The conditions noted are these: 50 μM compound; 100 μM linoleic acid substrate; 10 min pre-incubation. In outline:
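Human 5-LOX was diluted 1:4000 in 50 mM Tris pH 7.5 with 2 mM EDTA and 2 mM CaCl2, plus ATP (2 mM stock). It was pre-incubated 10 min at room temperature with test compound diluted from DMSO stock, or a DMSO-only control. Linoleic acid (20 mM ethanolic stock) was added, and HPOD conjugated diene formation was followed at 234 nm over 20 min. Residual activity was taken relative to the control. Three independent experiments; mean with SD.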

Test [2] concerns the target T2, COX-2 (human recombinant) (Homo sapiens, UniProt P35354).
T2 sequence (P35354 18-604): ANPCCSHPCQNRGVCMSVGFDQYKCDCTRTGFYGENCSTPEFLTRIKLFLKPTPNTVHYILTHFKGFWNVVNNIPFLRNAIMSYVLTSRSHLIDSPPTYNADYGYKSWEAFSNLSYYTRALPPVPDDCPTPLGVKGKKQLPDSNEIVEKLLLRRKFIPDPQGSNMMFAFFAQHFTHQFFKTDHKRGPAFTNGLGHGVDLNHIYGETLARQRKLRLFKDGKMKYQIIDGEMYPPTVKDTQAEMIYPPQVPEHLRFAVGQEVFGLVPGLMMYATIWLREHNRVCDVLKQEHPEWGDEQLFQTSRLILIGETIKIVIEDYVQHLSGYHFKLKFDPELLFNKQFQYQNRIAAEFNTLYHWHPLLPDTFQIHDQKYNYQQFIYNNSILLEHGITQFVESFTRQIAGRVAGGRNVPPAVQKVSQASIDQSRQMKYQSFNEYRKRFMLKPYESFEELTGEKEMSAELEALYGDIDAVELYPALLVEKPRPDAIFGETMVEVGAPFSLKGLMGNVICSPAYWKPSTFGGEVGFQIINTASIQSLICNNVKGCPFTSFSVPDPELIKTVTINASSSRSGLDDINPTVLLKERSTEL
As to the kind of experiment: COX-2 inhibition screening assay. It is filed as biochemical. As to conditions: 50 μM compound; 2 mM arachidonic acid substrate. Summed up: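 Human recombinant COX-2 was diluted 1:1000 in 0.1 M Tris pH 8.0 with hematin. It was pre-incubated 5 min at room temperature with test compound from a 1.1 mM DMSO solution, or DMSO for the positive control. Freshly made TMPD and then arachidonic acid were added, with no arachidonic acid in negative controls. After 5 more min at room temperature, TMPD oxidation was read at 550 nm. Triplicate; mean with SD.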

Test [3] concerns soybean lipoxygenase-1 (SLO-1). The conditions noted are these: cited from earlier work.
For test [4], the system named is potato 5-lipoxygenase. As to conditions: cited from earlier work.
Test [5] deals with T1, human 5-LOX. As to the kind of experiment: Michaelis-Menten enzyme kinetics of human 5-LOX versus ATP or linoleic acid. The format is biochemical. As to conditions: for type of modulation versus linoleic acid: varied linoleic acid.
The target of test [6] is T3, h-5-LOX (Homo sapiens, UniProt P09917).
T3 sequence (P09917 1-674): T1 sequence (P09917 1-674)
As to the kind of experiment: h-5-LOX activity with arachidonic acid as substrate. It is filed as biochemical. The conditions noted are these: 50 μM compound; 100 μM arachidonic acid.

The mark [7] stands for this setting: linoleic acid conversion, non-essential activation model.

Entries after “also recorded” stand apart in the source; their conditions may differ.

Regarding `CCCCCCCCCCCCCCCc1cccc(O)c1C(=O)O` [Compound 14, Anacardic acid, reference compound], the “effect on h-5-LOX activity (in words)” value in test [1] is “little inhibition”. Moreover, the “effect on COX-2 activity (in words)” value in test [2] is recorded as “little inhibition”.

Consider `CCCCCCCCCCc1cccc(O)c1C(=O)O` [Compound 15], for which the “effect on h-5-LOX activity (in words)” value in test [1] is listed as “little inhibition”. Also, in test [2], the “effect on COX-2 activity (in words)” value was “little inhibition”.

With `CCCCCc1cccc(O)c1C(=O)O` [Compound 16], the “effect on h-5-LOX activity (in words)” value in test [1] is reported as “little inhibition”. Besides, in test [2], the “effect on COX-2 activity (in words)” value is “little inhibition”.

Regarding `CCCCCCCCCCCCCCCc1cc(O)cc(O)c1C(=O)O` [Compound 17], the “effect on h-5-LOX activity (in words)” value in test [1] is “slight improvement in the inhibitory potency”.

With `CCCCCCCc1ccc(CCc2cc(O)cc(O)c2C(=O)O)cc1` [Compound 19], in test [3], the “effect on soybean lipoxygenase-1 (SLO-1)” value is “allosteric inhibitor”.

Take `CCCCCCCCCCCCCCOc1cccc(O)c1C(=O)O` [Compound 21]: the “effect on h-5-LOX activity (in words)” value in test [1] was “neither inhibition nor activation”. Moreover, in test [4], the “effect on potato 5-LOX” value is “strong activation; also recorded: allosteric activator”.

Regarding `CCCCCOc1ccc(COc2cccc(O)c2C(=O)[O-])cc1.[K+]` [Compound 23a, potassium 2-hydroxy-6-((4-(pentyloxy)benzyl)oxy)benzoate], the “α (change in the affinity of substrate binding)” value in test [5] (setting [7]) came to 0.0438. Besides, in test [5] (setting [7]), the “β (change in the catalytic constant)” value is listed as 1.76. Further, the “type of modulation versus ATP” value in test [5] (varied ATP, 100 μM linoleic acid) is listed as “non-competitive activation”. In addition, the “type of modulation versus linoleic acid” value in test [5] (100 μM ATP) was “non-essential mixed type activation”. Besides, the “activation of linoleic acid conversion versus compound concentration” value in test [5] (various concentrations of compound, linoleic acid substrate) is reported as “concentration dependent activation”. Further, the “Vmax^app” value amounted to 0.3861 ± 0.0073 µM/s in test [5] (versus ATP, 12.5 μM 23a, 100 μM linoleic acid); 0.5236 ± 0.0137 µM/s in test [5] (versus ATP, 25 μM 23a, 100 μM linoleic acid); 2.39 ± 0.07 µM/s in test [5] (versus linoleic acid, 12.5 μM 23a, 100 μM ATP); 2.70 ± 0.05 µM/s in test [5] (versus linoleic acid, 25 μM 23a, 100 μM ATP). The “effect on h-5-LOX activity (in words)” value in test [1] is “strong activation”. Besides, the “modulation of h-5-LOX activity toward arachidonic acid” value in test [6] is given as “no modulation; also recorded: no effect”.

`CCCCCCCOc1ccc(COc2cccc(O)c2C(=O)[O-])cc1.[K+]` [Compound 23b, Potassium 2-((4-(heptyloxy)benzyl)oxy)-6-hydroxybenzoate]: the “effect on h-5-LOX activity (in words)” value in test [1] is “no or little inhibition”.

As for `CCCCCCCCCOc1ccc(COc2cccc(O)c2C(=O)[O-])cc1.[K+]` [Compound 23c, Potassium 2-hydroxy-6-((4-(nonyloxy)benzyl)oxy)benzoate], in test [1], the “effect on h-5-LOX activity (in words)” value is “no or little inhibition”.

For `CC(C)CCCC(C)CCOc1ccc(COc2cccc(O)c2C(=O)[O-])cc1.[K+]` (stereo not drawn) [Compound 23d, Potassium 2-((4-((3,7-dimethyloctyl)oxy)benzyl)oxy)-6-hydroxybenzoate], in test [5] (linoleic acid conversion, mixed type inhibition model), the “Ki′ (dissociation constant of inhibitor to enzyme-substrate complex)” value was 140 µM. For the same compound, in test [5] (100 μM ATP), the “type of modulation versus linoleic acid” value is “mixed-type inhibition”. Moreover, the “Vmax^app” value worked out at 1.84 ± 0.25 µM/s in test [5] (versus linoleic acid, 25 μM 23d) and 1.47 ± 0.16 µM/s in test [5] (versus linoleic acid, 50 μM 23d). The “modulation of h-5-LOX activity toward arachidonic acid” value in test [6] was “no modulation; also recorded: no effect”.

As for `Oc1ccccc1-c1nc2ccccc2o1` [Compound 25, 2-(benzo[d]oxazol-2-yl)phenol], in test [1], the “effect on h-5-LOX activity (in words)” value was “did not inhibit; also recorded: no inhibition”.

Usually Km stands for the substrate concentration at which the rate is half of its maximum. On to `CCCCC/C=C\C/C=C\CCCCCCCC(=O)O` [linoleic acid], for which the Km in test [5] (read-out: Km of the substrate for h-5-LOX, no modulator) is 600 µM.

The values are drawn from paper PMC4017091 (Bioorganic & medicinal chemistry, 2013).
